# Test results: article PMC10213863 (Cell Reports Medicine, 2023)
# Assays:
# TLR9 = target: T1, TLR9 (Homo sapiens, UniProt Q9NR96); experiment: Ramos Blue reporter B cell line, ODN2006 stimulation; assay type: cell-based; details: Ramos cells
# T1 sequence (Q9NR96 26-1032): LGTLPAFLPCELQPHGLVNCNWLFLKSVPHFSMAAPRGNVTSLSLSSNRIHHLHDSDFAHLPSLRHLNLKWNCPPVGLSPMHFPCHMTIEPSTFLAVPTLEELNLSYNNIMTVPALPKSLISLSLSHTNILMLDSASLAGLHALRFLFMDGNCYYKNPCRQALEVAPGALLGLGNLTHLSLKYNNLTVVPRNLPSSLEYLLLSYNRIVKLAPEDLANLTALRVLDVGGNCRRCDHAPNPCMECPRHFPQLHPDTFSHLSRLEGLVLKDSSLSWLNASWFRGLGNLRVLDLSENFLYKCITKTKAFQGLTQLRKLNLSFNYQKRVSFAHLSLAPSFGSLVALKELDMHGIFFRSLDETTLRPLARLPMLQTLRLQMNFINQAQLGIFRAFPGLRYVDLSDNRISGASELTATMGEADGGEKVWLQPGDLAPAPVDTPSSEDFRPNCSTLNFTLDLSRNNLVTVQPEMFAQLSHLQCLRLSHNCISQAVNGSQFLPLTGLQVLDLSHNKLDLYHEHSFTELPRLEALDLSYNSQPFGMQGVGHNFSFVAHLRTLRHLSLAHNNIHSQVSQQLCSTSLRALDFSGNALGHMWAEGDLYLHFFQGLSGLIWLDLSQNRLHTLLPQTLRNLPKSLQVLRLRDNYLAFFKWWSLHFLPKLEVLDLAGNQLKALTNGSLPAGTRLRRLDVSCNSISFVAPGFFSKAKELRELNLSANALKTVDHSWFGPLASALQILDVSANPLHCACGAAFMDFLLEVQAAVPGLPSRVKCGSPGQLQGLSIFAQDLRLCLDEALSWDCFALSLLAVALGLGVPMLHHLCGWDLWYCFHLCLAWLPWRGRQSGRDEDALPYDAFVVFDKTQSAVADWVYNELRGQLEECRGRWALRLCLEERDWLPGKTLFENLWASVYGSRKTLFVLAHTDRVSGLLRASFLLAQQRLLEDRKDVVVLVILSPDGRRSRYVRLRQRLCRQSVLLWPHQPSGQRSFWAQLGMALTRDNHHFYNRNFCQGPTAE
# Outline: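 Ramos Blue B reporter cells were pre-treated 30 min at 37°C, 5% CO2 with increasing concentrations of test compound or 0.25% v/v DMSO. They were then stimulated with the respective agonist, and reporter activity was read.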
# NZB/W F1 mice [1] = experiment: Mouse NZB/W F1 model of lupus, MHV370 in food; assay type: in vivo
# Outline: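 NZB/W F1 mice entered at 23 weeks and were randomized into groups of 14 (mean proteinuria 0.1–0.5 mg/mL). They were dosed with test compound in food. Weight was recorded twice weekly; proteinuria weekly by quantitative protein assay (BSA standard). Serum IgG autoantibodies were measured by ELISA at 1:100 or 1:300, with DWEYS peptide for NMDAR, HRP anti-IgG (1:10′000) and TMB. Kidney IgG was stained by IHC; positive/total area was averaged over ten sections per mouse.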
# NZB/W F1 mice [2] = experiment: NZB/W F1 model repeated at a different site, therapeutic twice-daily oral dosing; assay type: in vivo, mouse
# Outline: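 This repeat NZB/W F1 study had three differences. Mice were included at dipstick proteinuria score 2 (0.3–1 mg/mL), proteinuria was scored by dipstick, and test compound was given orally b.i.d. rather than in food. Kidney IgM and IgG deposits were quantified as positively stained area over total section area on ten sections per mouse, then averaged.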
# TLR7/8 = experiment: Human PBMC cytokine release, TLR7/8 agonists ssRNA or R848; assay type: cell-based; details: human PBMCs, IL-6 as readout
# TLR4 [3] = target: TLR4 (Mus musculus, UniProt Q9QUK6); experiment: Murine whole blood assay, TLR4 activation; assay type: cell-based; details: up to 10 μM, data not shown, n = 4
# Sequence of TLR4 (Mus musculus, UniProt Q9QUK6) (Q9QUK6 26-835): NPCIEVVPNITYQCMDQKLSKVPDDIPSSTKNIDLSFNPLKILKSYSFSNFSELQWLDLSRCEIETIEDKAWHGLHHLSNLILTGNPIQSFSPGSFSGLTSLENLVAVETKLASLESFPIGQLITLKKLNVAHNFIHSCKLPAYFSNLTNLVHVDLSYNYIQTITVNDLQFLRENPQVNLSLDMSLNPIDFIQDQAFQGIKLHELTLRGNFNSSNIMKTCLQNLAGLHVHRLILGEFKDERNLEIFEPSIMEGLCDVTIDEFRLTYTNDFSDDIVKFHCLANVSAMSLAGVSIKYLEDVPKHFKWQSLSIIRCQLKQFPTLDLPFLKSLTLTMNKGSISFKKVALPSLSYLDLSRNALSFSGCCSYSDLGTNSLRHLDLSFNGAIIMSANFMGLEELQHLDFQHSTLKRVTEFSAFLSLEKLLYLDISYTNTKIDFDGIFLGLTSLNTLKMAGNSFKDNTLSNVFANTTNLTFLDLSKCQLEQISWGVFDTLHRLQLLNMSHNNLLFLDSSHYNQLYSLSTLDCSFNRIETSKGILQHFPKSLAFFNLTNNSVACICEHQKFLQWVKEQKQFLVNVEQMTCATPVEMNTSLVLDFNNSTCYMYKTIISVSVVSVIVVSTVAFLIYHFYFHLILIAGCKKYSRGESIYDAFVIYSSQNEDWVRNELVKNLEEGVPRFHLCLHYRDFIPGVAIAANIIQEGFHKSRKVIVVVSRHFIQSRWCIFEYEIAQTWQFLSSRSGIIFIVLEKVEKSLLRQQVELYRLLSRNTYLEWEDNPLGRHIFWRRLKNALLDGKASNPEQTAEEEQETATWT
# Sequence of TLR4 (Mus musculus, UniProt Q9QUK6) (Q9JHF9 19-160 partner): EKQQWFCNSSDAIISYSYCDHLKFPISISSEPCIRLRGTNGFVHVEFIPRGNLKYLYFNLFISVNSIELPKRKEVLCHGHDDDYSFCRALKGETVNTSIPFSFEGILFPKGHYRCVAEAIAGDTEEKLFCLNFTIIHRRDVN
# Outline: (§1)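 Fresh human blood or 129/Sv mouse blood was taken into citrate and diluted 1:1 with RPMI1640. It was pre-incubated 30 min at 37°C, 5% CO2 with increasing concentrations of test compound or 0.25% v/v DMSO (final). Blood was then stimulated with TLR agonists at doses from earlier work, or with R848 (3 μM), and cytokines were quantified. Viability was checked by ATPlite luminescence.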
# [4] = test system: SLE immune-complex-driven IFN-α response in PBMCs; experiment: IFN-α release from PBMCs stimulated with SLE patient sera immune complexes; assay type: cell-based, human; details: PBMCs
# IL-1 receptor (IL-1R) = IL-1 receptor (IL-1R) (Homo sapiens, UniProt P14778); experiment: Human PBMC cytokine secretion, IL-1 receptor agonist; assay type: cell-based; details: human PBMCs; up to 10 μM; n = 5 donors, data not shown
# Sequence of IL-1 receptor (IL-1R) (P14778 18-569): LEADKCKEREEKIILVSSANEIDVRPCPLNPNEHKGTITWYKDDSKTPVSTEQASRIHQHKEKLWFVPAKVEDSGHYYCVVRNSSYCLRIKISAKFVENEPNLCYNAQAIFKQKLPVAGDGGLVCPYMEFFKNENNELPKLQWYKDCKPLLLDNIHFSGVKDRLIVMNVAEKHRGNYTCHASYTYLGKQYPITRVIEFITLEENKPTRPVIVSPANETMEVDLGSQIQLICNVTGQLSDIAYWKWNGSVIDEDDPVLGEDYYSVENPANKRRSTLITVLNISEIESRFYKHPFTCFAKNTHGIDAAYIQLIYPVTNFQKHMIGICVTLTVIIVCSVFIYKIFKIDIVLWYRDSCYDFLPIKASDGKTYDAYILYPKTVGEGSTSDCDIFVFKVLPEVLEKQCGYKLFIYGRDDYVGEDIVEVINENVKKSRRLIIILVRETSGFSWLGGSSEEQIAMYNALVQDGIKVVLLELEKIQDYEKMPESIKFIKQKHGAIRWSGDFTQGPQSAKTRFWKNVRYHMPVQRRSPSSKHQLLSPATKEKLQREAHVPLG
# Outline: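 Human PBMCs were pre-incubated 30 min with test compound, then stimulated with the respective TLR or IL-1R agonist at doses from earlier work. Cytokines in supernatants were quantified by immunoassay. Viability across the dose range was checked by CellTiter-Glo.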
# TLR4 [5] = target: TLR4 (Homo sapiens, UniProt O00206); experiment: Human whole blood assay, LPS-TNF; assay type: cell-based
# Sequence of TLR4 (Homo sapiens, UniProt O00206) (O00206 24-839): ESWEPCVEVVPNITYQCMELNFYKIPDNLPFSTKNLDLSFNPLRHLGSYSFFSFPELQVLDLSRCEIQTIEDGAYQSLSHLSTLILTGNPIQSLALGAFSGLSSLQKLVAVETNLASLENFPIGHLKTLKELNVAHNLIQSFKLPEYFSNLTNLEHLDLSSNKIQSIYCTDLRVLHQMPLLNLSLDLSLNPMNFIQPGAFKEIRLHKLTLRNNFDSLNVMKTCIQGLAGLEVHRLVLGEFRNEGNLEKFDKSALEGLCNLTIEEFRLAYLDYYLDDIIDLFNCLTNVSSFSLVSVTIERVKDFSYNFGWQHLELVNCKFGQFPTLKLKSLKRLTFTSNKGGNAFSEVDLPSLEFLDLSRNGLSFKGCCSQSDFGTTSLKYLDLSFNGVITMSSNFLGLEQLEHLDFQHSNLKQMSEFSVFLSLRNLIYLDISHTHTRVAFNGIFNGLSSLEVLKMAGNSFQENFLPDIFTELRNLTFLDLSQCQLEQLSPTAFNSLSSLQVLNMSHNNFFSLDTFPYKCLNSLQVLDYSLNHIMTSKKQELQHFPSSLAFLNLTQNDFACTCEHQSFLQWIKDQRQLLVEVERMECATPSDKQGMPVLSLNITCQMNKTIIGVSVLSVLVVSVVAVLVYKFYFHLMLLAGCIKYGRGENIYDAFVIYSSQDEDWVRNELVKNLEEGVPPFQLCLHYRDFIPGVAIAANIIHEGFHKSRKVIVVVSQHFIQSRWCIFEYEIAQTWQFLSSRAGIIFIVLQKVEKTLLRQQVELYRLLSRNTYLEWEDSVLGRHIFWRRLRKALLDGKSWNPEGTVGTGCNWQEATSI
# Sequence of TLR4 (Homo sapiens, UniProt O00206) (Q9Y6Y9 19-160 partner): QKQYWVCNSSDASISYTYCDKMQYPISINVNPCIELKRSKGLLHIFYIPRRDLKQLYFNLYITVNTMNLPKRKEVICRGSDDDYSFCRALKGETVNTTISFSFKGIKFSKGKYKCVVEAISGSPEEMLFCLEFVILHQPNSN
# Outline: as §1
# mouse blood = experiment: Cell viability in mouse blood; assay type: cell-based; details: up to 10 μM
# Outline: as §1
# [6] = test system: human PBMCs, monocytes, neutrophils, human blood; experiment: Cell viability in profiling assays; assay type: cell-based; details: human primary cells; concentrations of up to 10 μM
# Outline: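 Toxicity counter-screens were run within each primary-cell assay across the test-compound dose range. PBMCs, isolated monocytes and neutrophils were read by CellTiter-Glo. Diluted whole blood was read by ATPlite luminescence.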
# murine TLR7 = murine TLR7 (Mus musculus, UniProt P58681); experiment: Murine whole blood assay, ssRNA-induced IFN-α and TNF; assay type: cell-based
# Sequence of murine TLR7 (P58681 27-1050): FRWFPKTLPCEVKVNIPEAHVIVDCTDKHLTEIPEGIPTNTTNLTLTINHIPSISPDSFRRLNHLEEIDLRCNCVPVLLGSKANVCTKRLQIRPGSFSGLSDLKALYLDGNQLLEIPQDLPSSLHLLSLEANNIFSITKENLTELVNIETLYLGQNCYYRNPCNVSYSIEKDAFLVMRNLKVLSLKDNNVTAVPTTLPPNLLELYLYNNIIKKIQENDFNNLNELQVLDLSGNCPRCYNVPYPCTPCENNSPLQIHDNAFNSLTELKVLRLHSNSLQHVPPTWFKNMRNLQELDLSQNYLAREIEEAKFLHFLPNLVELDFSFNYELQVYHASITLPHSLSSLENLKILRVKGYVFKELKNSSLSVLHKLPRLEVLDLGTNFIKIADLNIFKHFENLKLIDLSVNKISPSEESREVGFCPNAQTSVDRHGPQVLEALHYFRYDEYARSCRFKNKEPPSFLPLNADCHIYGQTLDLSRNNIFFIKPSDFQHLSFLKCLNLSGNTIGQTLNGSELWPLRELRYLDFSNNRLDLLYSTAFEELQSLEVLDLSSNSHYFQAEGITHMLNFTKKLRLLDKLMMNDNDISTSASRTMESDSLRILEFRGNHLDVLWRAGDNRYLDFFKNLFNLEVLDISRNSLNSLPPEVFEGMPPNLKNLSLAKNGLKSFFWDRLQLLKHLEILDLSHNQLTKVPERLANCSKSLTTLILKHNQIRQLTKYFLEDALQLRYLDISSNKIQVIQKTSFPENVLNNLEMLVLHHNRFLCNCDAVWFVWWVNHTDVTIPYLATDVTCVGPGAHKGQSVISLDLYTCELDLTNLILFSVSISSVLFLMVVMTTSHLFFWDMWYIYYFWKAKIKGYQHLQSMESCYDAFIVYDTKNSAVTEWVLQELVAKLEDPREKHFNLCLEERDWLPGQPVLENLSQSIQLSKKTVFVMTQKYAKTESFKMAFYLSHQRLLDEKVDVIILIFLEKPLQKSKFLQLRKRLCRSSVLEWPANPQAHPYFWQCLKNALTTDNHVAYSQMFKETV
# Outline: as §1
# [7] = 0.1% MHV370 in food, kidney histology
# [8] = MHV370-laced food, at termination
# [9] = therapeutic b.i.d. p.o. after robust proteinuria
structure (smiles),measurement,setting,value
"Cc1cc(N2CCc3c(c(C)nn3CC34CCC(NC(=O)[C@@H]5COCCN5)(CC3)CC4)C2)c2cnn(C)c2n1 [MHV370, (S)-N-(4-((5-(1,6-dimethyl-1H-pyrazolo[3,4-b]pyridin-4-yl)-3-methyl-4,5,6,7-tetrahydro-1H-pyrazolo[4,3-c]pyridin-1-yl)methyl)bicyclo[2.2.2]octan-1-yl)morpholine-3-carboxamide]",inhibitory activity against endosomal TLR9,TLR9,no or very limited inhibitory activity
same,inhibition of proteinuria at low dose,NZB/W F1 mice [1]; 0.01% MHV370 in food,already achieved
same,IgG deposits in the glomeruli,NZB/W F1 mice [1]; [7],reduced
same,glomerulopathy,NZB/W F1 mice [1]; [7],reduced
same,infiltration of kidneys with CD45R+ B cells,NZB/W F1 mice [1]; [7],reduced
same,infiltration of kidneys with CD138+ plasma cells,NZB/W F1 mice [1]; [7],reduced
same,proteinuria,NZB/W F1 mice [1]; MHV370-laced food,effectively prevented
same,blood urea nitrogen (BUN),NZB/W F1 mice [1]; [8],moderately reduced
same,serum levels of CXCL13,NZB/W F1 mice [1]; [8],significantly reduced
same,IgG autoantibody levels against NMDAR,NZB/W F1 mice [1]; serum at termination,reduced
same,IgG autoantibody levels against Smith (Sm),NZB/W F1 mice [1]; serum at termination,reduced
same,IgG autoantibody levels against ribosomal P (RiboP),NZB/W F1 mice [1]; serum at termination,reduced
same,serum antibodies against double-stranded DNA (dsDNA),NZB/W F1 mice [1]; serum at termination,not reduced
same,serum antibodies against histones,NZB/W F1 mice [1]; serum at termination,not reduced
same,IgM and IgG deposition in kidneys (histology),NZB/W F1 mice [2]; therapeutic b.i.d. p.o.,substantially reduced
same,proteinuria (dipstick score),NZB/W F1 mice [2]; [9],reduced proteinuria
same,survival,NZB/W F1 mice [2]; [9],increased survival
same,mode of antagonism (Schild analysis),TLR7/8,competitive and reversible antagonist
same,functional inhibition of TLR4,TLR4 [3],did not show functional inhibition
same,"immune-complex-driven responses, sera expressing dsDNA antibodies",[4]; MHV370 0.3 μM,blocked to a much lesser extent
same,"immune-complex-driven responses, sera positive for RNP/Sm and/or SS-A, or RNP/Sm and/or SS-A plus dsDNA autoantibodies",[4]; MHV370 0.3 μM,completely blocked
same,"IFN-α suppression, MHV370 added to HCQ","[4]; MHV370 1–10 nM combined with variable concentrations of HCQ, SLE immune complexes",almost complete suppression
same,"interference with cytokine secretion, IL-1R agonist",IL-1 receptor (IL-1R),did not significantly interfere
same,activity following TLR4 activation,TLR4 [5],inactive
same,effect on cell viability,mouse blood,did not show
same,cell toxicity,[6],did not lead to cell toxicity
same,IC50,"murine TLR7; IC50, TLR7 (ssRNA-IFN-α), mouse blood, mean ± SEM (n)",58 ± 10 nM
same,potency on mouse whole blood relative to human whole blood (fold lower),murine TLR7; mouse vs human whole blood,about 10 fold
